pIC50: −log10 of the molar value.
target: not listed separately; assay: Inhibition of Trypanosoma cruzi recombinant Trans-sialidase; conditions: read-out: I50
How it was run: (§1)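 Recombinant His-tagged TcTS was expressed in E. coli with IPTG induction at 18 °C, then purified by metal-affinity and anion-exchange chromatography. Enzyme (0.33 mg/mL stock) and inhibitor were preincubated 10 min at 25 °C in 20 mM Tris-HCl pH 7.5. The reaction was started with MuNANA (1 mM stock) and methylumbelliferone release read continuously for 10 min at 25 °C (ex 322/em 448 nm). Percentage activity is the mean of ≥3 independent runs. I50 was fitted as V=100%/{1+([I]/I50)^s}.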

In order of falling pIC50:
1. CC(=O)Nc1ccc(C(=O)O)nc1N  3.36
2. CC(=O)Nc1ccc(C(=O)O)cc1CO  3.27
3. CC(=S)Nc1ccc(C(=O)O)nc1  3.27
4. CC(=O)Nc1cc(C(=O)O)ccc1N1CCOCC1  3.24
5. Nc1cc(C(=O)O)ccc1SCc1ccccc1  3.15
6. Nc1cc(C(=O)O)ccc1NCc1cccnc1  3.13
7. CNC(=O)c1ccc(C(=O)O)cc1NC(=N)N  3.12
8. NCC(=O)Nc1cc(C(=O)O)ccc1SCc1ccccc1  3.00
9. Nc1cc(C(=O)O)ccc1NC(=O)Cc1ccccc1  2.92

tested on: Trypanosoma cruzi; assay: Inhibition of Trypanosoma cruzi recombinant Trans-sialidase at 0.5 mM; conditions: not given; how it was run: as §1

With `NC(N)=Nc1cc(C(=O)O)ccc1NC(=O)Cc1ccccc1` the inhibition was 54%.

tested on: Trypanosoma cruzi; assay: Inhibition of Trypanosoma cruzi recombinant Trans-sialidase at 0.4 mM; conditions: not given; how it was run: as §1

For `NC(N)=Nc1cc(C(=O)O)ccc1SCc1ccccc1`, the inhibition was 43%.

tested on: Trypanosoma cruzi; assay: Apparent activation of Trypanosoma cruzi recombinant Trans-sialidase; conditions: concentration not given here; how it was run: as §1

Work on `N=C(N)Nc1cc(CCN)cc(C(=O)O)c1` yielded an inhibition of -19%.

tested on: Trypanosoma cruzi; conditions: at 1 mM

In order of falling inhibition:
1. CS(=O)(=O)Nc1c(/C=N/O)cc(C(=O)O)cc1N=C(N)N  46%
2. N=C(N)Nc1cc(/C=N/O)cc(C(=O)O)c1  35%
3. C[S+]([O-])Nc1ccc(C(=O)O)cc1N=C(N)N (stereo unspecified)  29%
4. CS(=O)(=O)Nc1ccc(C(=O)O)nc1  25%
5. CC(=O)Nc1ccc(C(=O)O)cc1CCN  25%
6. CC(=O)Nc1ccc(C(=O)O)cc1/C=N/O  24%
7. CC(=O)Nc1ccc(C(=O)O)nc1  22%
8. CS(=O)(=O)Nc1ccc(C(=O)O)cc1C(O)CN (stereo unspecified)  17%
9. CC(=O)Nc1ccc(C(=O)O)cc1CC(O)CO (stereo in doubt; 31)  17%
10. CC(=O)Nc1ccc(C(=O)O)cc1CCO  16%
11. CC(=O)Nc1cnc(C(=O)O)cc1N  14%
12. CS(=O)(=O)Nc1c(CO)cc(C(=O)O)cc1N=C(N)N  11%
13. NC(N)=Nc1cc(C(=O)O)ccc1NCc1ccccc1  9%
14. CC(=O)Nc1ccc(C(=O)O)cc1  0%
15. CC(=O)Nc1ccc(C(=O)O)cc1CC(O)CO (stereo in doubt; 32)  0%
16. CC(=O)Nc1ccc(C(=O)O)cc1CC(N)=O  0%
17. CC(=O)Nc1c(CCO)cc(C(=O)O)cc1N=C(N)N  0%
18. NC(N)=Nc1cc(C(=O)O)cc(CCO)c1N  0%
19. O=C(CN1CCOCC1)Nc1ccc(C(=O)O)cc1  0%

— ChEMBL document CHEMBL1146360, “Benzoic acid and pyridine derivatives as inhibitors of Trypanosoma cruzi trans-sialidase” (Bioorg Med Chem, 2007)
